Assay outcomes as filed in PubChem.
An excerpt weighted towards active compounds, which were near 2.3% of everything screened.
CHT allo act – allosterically activates the human high affinity choline transporter | CHT-expressing cells, membrane potential dye, choline EC20; hits give high values; LV-AA mutant CHT in HEK293 cells | B-score at 10 µM | AID 488977 | Q9GZV3 | 310,000 compounds, 0.49% hits;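 active = initial fluorescence not abnormally high and integrated response B-score, plate-corrected, over 3 SD above library mean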
DSG3 Ab inh – inhibitors of pemphigus antibody binding to human desmoglein-3; DSG3-coupled beads, scFv-anti-DSG3-GFP binding, flow cytometry; hits give low values; binding (percent of control), % at 10 µM; 310,000 compounds, 0.48% hits; AID 588358;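 active = binding more than 3 SD below its plate's average and above zero; inconclusive = below that plate limit but binding exactly zero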;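 note: hits lower antibody fragment binding to DSG3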
Target sequence (P32926 whole entry, looked up, the tested form may be a part): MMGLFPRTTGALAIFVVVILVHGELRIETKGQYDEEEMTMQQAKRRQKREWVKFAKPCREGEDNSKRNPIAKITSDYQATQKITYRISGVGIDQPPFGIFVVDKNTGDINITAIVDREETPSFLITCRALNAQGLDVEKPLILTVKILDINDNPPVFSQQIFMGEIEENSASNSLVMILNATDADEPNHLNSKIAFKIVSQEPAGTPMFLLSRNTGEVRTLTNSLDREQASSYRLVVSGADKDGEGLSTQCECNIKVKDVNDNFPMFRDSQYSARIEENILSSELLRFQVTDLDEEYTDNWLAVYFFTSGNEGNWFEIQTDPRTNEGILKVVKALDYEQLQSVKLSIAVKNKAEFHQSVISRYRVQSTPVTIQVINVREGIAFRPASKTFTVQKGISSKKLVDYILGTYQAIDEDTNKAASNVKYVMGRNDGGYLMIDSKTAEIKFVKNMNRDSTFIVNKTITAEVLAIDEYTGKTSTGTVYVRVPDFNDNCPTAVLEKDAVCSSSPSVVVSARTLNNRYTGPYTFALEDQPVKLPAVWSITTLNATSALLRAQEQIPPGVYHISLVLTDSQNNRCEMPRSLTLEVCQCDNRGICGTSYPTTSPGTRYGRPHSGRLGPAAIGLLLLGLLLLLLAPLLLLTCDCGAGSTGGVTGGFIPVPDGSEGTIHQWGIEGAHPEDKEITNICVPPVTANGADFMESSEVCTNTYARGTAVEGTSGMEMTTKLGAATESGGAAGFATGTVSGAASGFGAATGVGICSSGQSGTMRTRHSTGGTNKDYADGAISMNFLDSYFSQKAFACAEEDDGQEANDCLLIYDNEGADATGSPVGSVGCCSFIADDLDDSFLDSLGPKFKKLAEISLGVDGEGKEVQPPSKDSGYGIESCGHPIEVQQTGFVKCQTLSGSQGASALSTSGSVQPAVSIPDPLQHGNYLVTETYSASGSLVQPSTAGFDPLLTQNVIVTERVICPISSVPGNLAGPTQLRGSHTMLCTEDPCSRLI
p-CIP stab down – lowers stability of the mouse p/CIP coactivator protein. F442A p/CIP-EGFP cells, EGFP fluorescence, 16 h. Q05BA5. 290,000 compounds, 0.01% hits. AID 1984. decrease of EGFP signal, % at 10 µM;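 active = EGFP signal decrease of at least 30% at 10 µM or well 3 SD below plate mean, unless failing retest; inactive = the rest, including hits failing retest or dose response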
GPR7 antag – blocks human GPR7 receptor signaling | P48145 | GPR7-expressing cells, fluorescence antagonist assay | inhibition, % at 4.4 µM | 290,000 compounds, 1.1% hits; in the data active = inhibition above about 16%, passing the limit was not always enough;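 note: cells stimulated with the agonist NPW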
CHT block – inhibitors of human choline transporter CHT; B-score at 10 µM; CHT-expressing cells, membrane potential dye, choline response; hits give low values; Q9GZV3; 310,000 compounds, 0.86% hits;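 active = B-score over 3 SD under the library average, and starting fluorescence ratio not unusually high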;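 note: choline stimulus applied at its EC90 after an EC20 pre-addition; B-score computed on integrated fluorescence ratio after choline addition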
T cell modulator – T cell immune modulation candidate. 330,000 compounds, 0.068% hits. response (vesicle binding), % at 7 µM. AID 2052. 2C CD8+ T cell-vesicle binding, flow cytometry; hits give low values;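 active = response, share of CD8 T cells binding vesicles, and their 90th percentile fluorescence all below set limits, cut at about 80% in these data, passing the limit was not always enough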;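 note: values below 100% mean blocked vesicle binding to the CD8+ T cells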
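Material: 2C TCR transgenic mouse naive CD8+ T cells, MACS-purified. Also added: QL9-charged Drosophila Ld/ICAM-1/B7-1 vesicles. Timing: binding 1.5 h at 37 °C. Measured by: high-throughput flow cytometry with anti-B7-1 and anti-CD8 staining. Read-out: percent CD8+ FL2 mean versus row control. Controls: Unloaded micro-vesicles (low), QL9 vesicles with 0.7% DMSO (high).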
CHT block conf – confirmation of human choline transporter CHT inhibitors. shares compounds with CHT block. CHT-expressing cells, choline membrane potential dye; LV-to-AA substituted CHT, HEK293 cells. CHT activity remaining % of control (hits give low values), % at 10 µM. 2,400 compounds, 70% hits. AID 493221;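 active = choline transporter activity left, mean of duplicates at 10 µM, below buffer-only control mean minus 3 SD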;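 note: depolarization triggered by choline at its EC90 following an EC20 pre-addition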
HEK293 CHT ctr – activity in parental HEK293 cells lacking CHT | membrane potential ratio readout (active if shifted either direction beyond buffer ±3SD; no single direction) at 10 µM | 2,400 compounds, 4% hits | shares compounds with CHT block | membrane potential dye, choline response; active = decrease or increase beyond buffer ±3SD | AID 493222;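 note: parental cells lack the transporter so any hit is non-specific; ratio is peak minus trough fluorescence over baseline after EC90 choline challenge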
Numbers stand for hits; . = inactive; ? = inconclusive; / = not tested or not shown.

SMILES	CHT allo act	DSG3 Ab inh	p-CIP stab down	GPR7 antag	CHT block	T cell modulator	CHT block conf	HEK293 CHT ctr
CCn1c(=NC(=O)CSC(C)=O)sc2ccccc21	.	.	.	.	.	.	/	/
CCc1nnc(NS(=O)(=O)c2ccc(NC(=O)c3cccc(Br)c3)cc2)s1	.	.	.	.	-7	.	48%	.
COC(=O)C(NC(=O)c1ccc(Cl)cc1)(Nc1nc(C)cs1)C(F)(F)F (centres undefined)	.	.	.	.	.	.	/	/
COc1ccc(C2(O)CCN(C(=O)NC3CCCCC3)CC2)cc1	.	.	.	.	-7.8	.	36%	.
Cc1noc(NS(=O)(=O)c2ccc(NC(=O)c3oc4ccc(Cl)cc4c3C)cc2)c1C	.	.	.	.	-5.59	.	59.4%	.
C[C@@H](NCCc1ccc(O)cc1)[C@@H](O)c1ccc(O)cc1	.	.	/	/	-4.95	.	47.3%	.
CCOc1cc2[nH]c(=S)n(C(C)C)c(=O)c2cc1OCC	.	.	.	.	-8.8	.	52%	.
Cc1ccc(S(=O)(=O)Nc2ccccc2N=Cc2c(F)c(F)c(F)c(F)c2F)cc1	/	.	/	/	/	/	/	/
O=C(NCc1ccncc1)C(=O)N/N=C/c1ccc(OCc2ccccc2)cc1	.	.	.	.	.	.	/	/
Cn1/c(=N/N=C/c2ccc([N+](=O)[O-])cc2)sc2ccccc21	/	/	.	.	/	/	/	/
COc1ccc(C(CNC(=O)c2ccc(NS(=O)(=O)c3ccc(F)cc3)cc2)N2CCOCC2)cc1 (centres undefined)	.	.	.	.	.	.	/	/
CCCCC(CC)C(=O)Nc1ccc(C#N)cc1 (centres undefined)	.	.	.	.	.	.	/	/
CC(C)c1nc(SCC(=O)N2CCCCC2)c2c(=O)n(C)c(=O)n(C)c2n1	/	.	/	/	/	/	/	/
O=c1c(-c2ccccc2)c[nH]n1-c1cccc([N+](=O)[O-])c1	.	.	.	.	-6.2	.	45%	.
CC1CCCCC1NC(=O)c1ccc2c(c1)[nH]c(=O)n2C1CCCC1 (centres undefined)	.	.	.	.	-9.9	.	40%	.
CCOC(=O)C1C(=O)NC(c2ccccc2)=NC1c1cccc(Br)c1 (centres undefined)	.	.	.	.	.	.	/	/
CCOC(=O)N1CCC(NC(=O)c2cc(COc3ccccc3SC)on2)CC1	.	.	.	.	.	.	/	/
COc1ccc(-c2nc(CN3CCN(c4ncnc5ccccc45)CC3)c(C)o2)c(OC)c1	.	.	.	.	-5.1	.	51.9%	.
CCCCn1c(N)c(N(CCC(C)C)C(=O)c2c(CC)noc2C)c(=O)[nH]c1=O	/	.	/	/	/	/	/	/
NS(=O)(=O)c1ccc(CCNC(=O)COC(=O)Cc2ccc(Cl)cc2)cc1	/	.	/	/	/	/	/	/
CCC(C)NCCOCCOc1ccccc1-c1ccccc1 (centres undefined)	.	.	.	.	-5.78	.	47.7%	-15
O=[N+]([O-])c1ccc(O)c(C2=NNC(c3ccccc3F)C2)c1 (centres undefined)	.	.	.	.	-10.2	.	19.5%	.
NS(=O)(=O)c1cccc(NC(=O)COC(=O)CCC(=O)c2cccs2)c1	/	/	/	/	/	.	/	/
Cc1oc(-c2cccc(Cl)c2)nc1CN1CCC(C(=O)NCc2ccco2)CC1	.	.	.	.	.	.	/	/
CCC(C)c1ccc(NC(=S)NC(C)C2CCCO2)cc1 (centres undefined)	.	.	.	.	-8.3	.	47%	.
SMILES	CHT allo act	DSG3 Ab inh	p-CIP stab down	GPR7 antag	CHT block	T cell modulator	CHT block conf	HEK293 CHT ctr
C=Cn1cc[n+](CC(=O)c2ccc(Cl)cc2)c1	.	.	.	.	-6.7	.	48%	.
Cc1ccc(C)c(S(=O)(=O)C(C#N)c2nc3ccccc3nc2N2CC(C)OC(C)C2)c1 (centres undefined)	.	/	.	.	-8.15	.	41.3%	.
CCOc1ccc(-n2c(SCc3nc(-c4cccs4)no3)nnc2-c2ccncc2)cc1	.	.	.	17.9	-4.98	.	.	.
COc1ccc(NC(=O)Cn2c([N+](=O)[O-])cnc2C)c(OC)c1	/	.	/	/	/	/	/	/
O=C(NCCCOc1cccc(CN2CCCCC2)c1)c1ccc(Cl)c(Cl)c1	.	.	.	.	-11	.	22%	2.4
O=C(C1CCCN1S(=O)(=O)c1cccc2nsnc12)N1CCCCC1 (centres undefined)	.	.	.	.	-9.82	.	.	.
CCCCNC(=S)N(C)/N=C/c1c(C)[nH]c2ccccc12	.	.	.	.	.	.	/	/
FC(F)Sc1ccc(NC(=S)NC2CCCC2)cc1	.	.	.	.	.	.	/	/
O=S(c1ccccc1O)S(=O)c1ccccc1O (centres undefined)	/	.	/	/	/	/	/	/
COc1ccc(CSC(=S)NNc2ccccc2)cc1	/	.	/	/	/	/	/	/
CCCCn1c(-c2csc(CCC)c2)n[nH]c1=S	.	.	.	.	-5.6	.	.	.
CCc1nnc(NC(=O)CSc2nnc(-c3ccccc3OC)n2-c2ccccc2)s1	.	.	.	.	-5.52	.	40.8%	.
Cc1cc2c(=O)oc(-c3ccccc3Br)nc2s1	/	.	.	.	/	/	/	/
COc1cc(-c2cc(-c3ccc(O)cc3)nc(N)c2C#N)ccc1O	.	.	.	.	.	.	/	/
O=C(NCCOc1ccc(F)cc1)C1CCC(=O)N(Cc2ccc(Cl)cc2)C1 (centres undefined)	/	.	/	/	/	/	/	/
O=C(c1ccncc1)c1ccc(N2CCN(C3CC(=O)N(Cc4cccs4)C3=O)CC2)cc1 (centres undefined)	.	.	.	.	-5.62	.	.	.
CCc1nnc(NC(=O)c2cc(S(=O)(=O)N(CC)CC)ccc2Cl)s1	.	.	.	.	-5.9	.	52%	.
CC(C)[C@H](NC(=O)c1ccccc1)C(=O)OCC(=O)c1ccc2c(c1)NC(=O)CO2	.	.	.	.	-8.97	.	32.6%	.
COc1ccc(-c2cc(C(F)(F)F)n3nc(C(N)=O)cc3n2)cc1	/	.	/	/	/	/	/	/
CCn1cc(C(=O)NCCCN2CCCC(C)C2)c(=O)c2cc(S(=O)(=O)N(C)C3CCCCC3)ccc21 (centres undefined)	.	.	.	.	-7.52	.	25.3%	2.68
CCc1ccc(NCc2nc(-c3ccccc3)no2)cc1	.	.	.	.	-5.7	.	58%	.
CSc1ccc(CNC(=O)C2CCC(=O)N(CCc3ccc(Cl)cc3)C2)cc1 (centres undefined)	/	.	/	/	/	/	/	/
Cc1ccc[n+](Cc2ccc([N+](=O)[O-])cc2)c1	.	.	.	.	.	.	/	/
COc1ccc(C(CCNCc2ccc(N(C)C)cc2)c2ccccc2OC)cc1 (centres undefined)	.	.	.	.	.	.	/	/
COc1ccc(Br)cc1C(=O)NC(=S)Nc1ccc(Cl)c(C(=O)O)c1	.	.	.	.	.	.	58%	.
O=C1COc2ccc(C(=O)COC(=O)Cc3ccc(Cl)cc3)cc2N1	.	.	.	.	.	.	/	/
